Biological target: T1, Prostaglandin G/H synthase 1 (Ovis aries, UniProt P05979)
T1 sequence (P05979 whole entry): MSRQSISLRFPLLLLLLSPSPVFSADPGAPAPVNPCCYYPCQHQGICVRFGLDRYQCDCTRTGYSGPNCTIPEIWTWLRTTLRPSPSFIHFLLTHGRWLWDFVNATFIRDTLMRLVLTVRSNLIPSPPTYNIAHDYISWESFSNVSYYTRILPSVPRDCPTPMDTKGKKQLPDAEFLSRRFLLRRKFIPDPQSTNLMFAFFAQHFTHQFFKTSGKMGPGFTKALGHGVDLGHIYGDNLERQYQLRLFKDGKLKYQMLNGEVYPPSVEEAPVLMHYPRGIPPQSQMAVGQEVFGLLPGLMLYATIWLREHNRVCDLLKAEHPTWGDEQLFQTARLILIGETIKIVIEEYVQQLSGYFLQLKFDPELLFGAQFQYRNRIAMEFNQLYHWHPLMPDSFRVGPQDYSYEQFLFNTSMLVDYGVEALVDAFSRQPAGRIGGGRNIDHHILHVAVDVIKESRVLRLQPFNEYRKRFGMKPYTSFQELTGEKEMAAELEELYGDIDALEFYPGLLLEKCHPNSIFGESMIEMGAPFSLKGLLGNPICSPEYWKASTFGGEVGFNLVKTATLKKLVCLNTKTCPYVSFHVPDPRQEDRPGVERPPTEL
Assay: Inhibition of ovine COX1 assessed as PGF2alpha level by EIA
Outline: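 Ovine COX-1 with heme in 0.1 M Tris-HCl pH 8.0 (5 mM EDTA, 2 mM phenol); compound at […] (final), 2 min preincubation at 37 °C. Started with arachidonic acid (100 µM), stopped after 2 min with 1 M HCl. PGH2 reduced to PGF2α by stannous chloride and quantified by EIA (18 h, room temperature; Ellman's reagent, 410 nm). IC50 from percent inhibition, mean of two determinations.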

| Structure (SMILES) | IC50 |
| --- | --- |
| COC1(c2cccc(CS(=O)(=O)Nc3ccccc3OCc3ccccc3)c2)CCOCC1 | 14.8 µM |
| CCOC(=O)c1ccc(OCc2ccccc2)c(NS(=O)(=O)Cc2cccc(C3(OC)CCOCC3)c2)c1 | 11.6 µM |
| COC1(c2cccc(CN(c3ccccc3OCc3ccccc3)S(C)(=O)=O)c2)CCOCC1 | > 100 µM |
| COC1(c2cccc(CN(c3ccc(Cl)cc3OCc3ccccc3)S(C)(=O)=O)c2)CCOCC1 | > 100 µM |
| COC1(c2cccc(CN(c3cc(Cl)ccc3OCc3ccccc3)S(C)(=O)=O)c2)CCOCC1 | > 100 µM |
| COC1(c2cccc(CN(c3cc(C)ccc3OCc3ccccc3)S(C)(=O)=O)c2)CCOCC1 | > 100 µM |
| COC1(c2cccc(COc3ccccc3OCc3ccccc3)c2)CCOCC1 | > 100 µM |
| CCOC(=O)c1ccc(OCc2cccc(C3(OC)CCOCC3)c2)c(OCc2ccccc2)c1 | 44.2 µM |
| CS(=O)(=O)Nc1ccc([N+](=O)[O-])cc1Oc1ccccc1 [NIMESULIDE] | 6.2 µM |

Next, values leading:

| IC50 | Structure (SMILES) |
| --- | --- |
| 24.4 µM | COC1(c2cccc(CS(=O)(=O)Nc3ccc(Cl)cc3OCc3ccccc3)c2)CCOCC1 |
| 15.6 µM | COC1(c2cccc(CS(=O)(=O)Nc3cc(Cl)ccc3OCc3ccccc3)c2)CCOCC1 |
| 16.5 µM | COC1(c2cccc(CS(=O)(=O)Nc3cc(C)ccc3OCc3ccccc3)c2)CCOCC1 |
| 7.9 µM | COC1(c2cccc(CS(=O)(=O)Nc3ccc([N+](=O)[O-])cc3OCc3ccccc3)c2)CCOCC1 |
| 13.5 µM | COC1(c2cccc(CN(c3ccc([N+](=O)[O-])cc3OCc3ccccc3)S(C)(=O)=O)c2)CCOCC1 |
| > 100 µM | COC1(c2cccc(CNc3ccccc3OCc3ccccc3)c2)CCOCC1 |
| 34.6 µM | COC1(c2cccc(CNc3ccc(Cl)cc3OCc3ccccc3)c2)CCOCC1 |
| > 100 µM | COC1(c2cccc(CNc3cc(Cl)ccc3OCc3ccccc3)c2)CCOCC1 |
| > 100 µM | COC1(c2cccc(CNc3cc(C)ccc3OCc3ccccc3)c2)CCOCC1 |
| 88.8 µM | COC1(c2cccc(CNc3ccc([N+](=O)[O-])cc3OCc3ccccc3)c2)CCOCC1 |
| > 100 µM | COC1(c2cccc(COc3ccc(Cl)cc3OCc3ccccc3)c2)CCOCC1 |
| > 100 µM | COC1(c2cccc(COc3ccc(Br)cc3OCc3ccccc3)c2)CCOCC1 |

— ChEMBL document CHEMBL1681772 (Bioorg Med Chem, 2011)
